# High-throughput results (PubChem)
# IDH1 mut inh = inhibitors of IDH1 R132H reductase, primary screen, biochemical, plate reader, single point | diaphorase/resazurin fluorescence, 60 min | inhibition, % at 10 µM | 70,000 compounds, 0.18% hits | AID 624101, 2012; in the data active = inhibition above about 34%; inconclusive = no clear call, values can overlap the other calls; inactive = below about 11%;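 also: 0% = DMSO and 100% = no enzyme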
# Target sequence (O75874 whole entry R132H): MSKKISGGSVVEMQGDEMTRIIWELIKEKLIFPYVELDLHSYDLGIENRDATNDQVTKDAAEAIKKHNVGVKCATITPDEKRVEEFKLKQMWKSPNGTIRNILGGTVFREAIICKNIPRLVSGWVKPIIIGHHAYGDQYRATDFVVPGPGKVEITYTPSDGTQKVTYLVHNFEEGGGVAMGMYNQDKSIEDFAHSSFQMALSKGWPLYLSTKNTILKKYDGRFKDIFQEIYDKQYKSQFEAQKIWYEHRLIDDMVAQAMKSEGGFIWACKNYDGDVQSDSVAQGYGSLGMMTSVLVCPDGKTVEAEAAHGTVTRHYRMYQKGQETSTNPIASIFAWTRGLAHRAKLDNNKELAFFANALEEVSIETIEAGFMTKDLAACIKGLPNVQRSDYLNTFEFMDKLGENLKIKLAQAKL
# T cruzi growth-1 = T. cruzi intracellular proliferation inhibitors, primary screen, cell-based, beta-gal Tulahuen parasites, NIH3T3 host, luminescence | T. cruzi beta-gal in NIH3T3, GalScreen luminescence, 90 h | inhibition, % at 8.34 µM | 77,000 compounds, 5.9% hits;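 active = mean inhibition above about 93%, with at least 55% of replicates each passing it, limit read from the data, passing the limit was not always enough; inconclusive = only one of those two conditions holds; inactive = neither condition holds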
# KDM4C inh = inhibitors of GASC-1 (KDM4C) histone demethylase, primary screen, biochemical, single concentration HTS; inhibition, % at 12.5 µM; Lysine-specific demethylase 4C (Homo sapiens), Q9H3R0; AID 720574, 2013; 96,000 compounds, 0.15% hits; GST-KDM4C 2-372, H3K9me3 peptide, LANCE TR-FRET;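 active = mean replicate inhibition above about 25%, with at least 55% of replicates also reaching it, limit read from the data, passing the limit was not always enough; inconclusive = only one of those two conditions met; inactive = neither condition met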
#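 Material: GST-tagged GASC-1 (JMJD2C) catalytic fragment, aa 2-372 / Quantity: enzyme final amount 10 nM / Medium: HEPES buffer, pH 7.5, plus ascorbate / Doses: one test concentration per compound / Incubation: 30 min reaction, 60 min detection, RT / Measured by: LANCE TR-FRET / Read-out: inhibition from TR-FRET ratio decrease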
# T cruzi growth-2 = T. cruzi intracellular proliferation inhibitors, confirmation, cell-based, NIH3T3 host, beta-gal parasite, luminescence, cherry-pick; shares compounds with T cruzi growth-1; T. cruzi beta-gal in NIH3T3, GalScreen luminescence, 90 h; inhibition, % at 8.35 µM; 5,600 compounds, 72% hits; AID 651739, 2012;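 active = mean replicate inhibition above about 95% and at least 55% of replicates individually reaching it, limit read from the data; inconclusive = only one of the two criteria is met; inactive = neither criterion is met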
# T cruzi growth-3 = inhibitors of intracellular T. cruzi replication, confirmation, NIH3T3 host cells, beta-gal parasites, cherry-pick, set 2 | shares compounds with T cruzi growth-1 | T. cruzi beta-gal in NIH3T3, GalScreen luminescence, 90 h | inhibition, % at 2.09 µM | 5,600 compounds, 21% hits;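 active = mean inhibition above about 95%, with at least 55% of replicates also reaching it, limit read from the data; inconclusive = meets just one of the two conditions; inactive = meets neither condition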;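 also: plate controls were neutral control median for no effect and positive control median for full effect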
# NIH3T3 tox = cytotoxicity in mouse NIH/3T3 fibroblasts, confirmation, cytotoxicity control for T. cruzi proliferation inhibitor project, cell-based, cherry-pick, single point. AID 651742, 2012. NIH/3T3 viability, CellTiter-Glo ATP luminescence, 90 h. cytotoxicity (signal decrease), % at 8.35 µM. shares compounds with T cruzi growth-1. 5,600 compounds, 14% hits;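 active = mean signal decrease across replicates above about 35% based on untreated-well scatter, with enough replicates individually passing, limit read from the data; inconclusive = no rule stated though some were filed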;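 also: 0% = median of neutral control wells and 100% = median of positive control wells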
# 3T3 cytotox 2 = NIH/3T3 fibroblast cytotoxicity, confirmation, cytotoxicity control, cell-based, cherry-pick, single point, set 2; shares compounds with T cruzi growth-1; NIH/3T3 viability, CellTiter-Glo ATP luminescence, 90 h; inhibition, % at 24.9 µM; 5,600 compounds, 56% hits; AID 651744, 2012;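 active = mean loss of cell viability signal at or above a set limit, and enough replicates individually reaching it; inconclusive = meets only the mean limit or only the replicate share; inactive = meets neither condition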;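 also: 0% = median of neutral control wells and 100% = median of positive control wells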
# Numbers without * were called inactive; u = inconclusive; x = no result shown. Many of the other results were omitted from the sample, so hits are more common in it than they were.
SMILES,IDH1 mut inh,T cruzi growth-1,KDM4C inh,T cruzi growth-2,T cruzi growth-3,NIH3T3 tox,3T3 cytotox 2
C[C@H]1CN([C@@H](C)CO)C(=O)Cc2cc(N(C)C)ccc2O[C@@H]1CN(C)Cc1ccc(Cl)c(Cl)c1,0.0,128.0*,0.6,115.7*,61.1,2.9,100.5*
COCC(=O)N1CCCCN2[C@H](CO)[C@@H](c3ccc(C#Cc4ccccc4)cc3)[C@H]2C1,x,35.9,-0.4,x,x,x,x
O=[N+]([O-])c1ccc(N2CCN(S(=O)(=O)c3ccc(F)cc3)CC2)cc1NCc1cccnc1,5.5,x,x,x,x,x,x
O=C(C[C@H]1C[C@@H]2c3cc(NC(=O)C4CCOCC4)ccc3O[C@@H]2[C@H](CO)O1)NCCN1CCCCC1,-0.5,170.7*,-1.7,74.9,10.4,12.6,-0.8
Cc1cc(N(CC(=O)Nc2ccccc2C(=O)N2CCCC2)S(C)(=O)=O)ccc1Br,-0.3,x,x,x,x,x,x
O=C(CN1CCc2ccccc2C1)Nc1ccc(S(=O)(=O)N2CCOCC2)cc1,-0.3,x,x,x,x,x,x
CCCNC(=O)[C@@H]1[C@@H](CO)[C@@H]2Cn3c(ccc(C4=CCCC4)c3=O)[C@H]1N2C(C)=O,x,105.6*,2.5,108.5*,15.7,3.2,-6.3
C[C@@H]1CN([C@H](C)CO)S(=O)(=O)c2ccc(C#CC3CC3)cc2O[C@H]1CN(C)CC1CCOCC1,-1.1,u,2.3,101.3*,27.1,50.0*,91.1*
O=C(CSc1nnc(-c2ccc(Cl)cc2Cl)o1)Nc1ccc([N+](=O)[O-])cc1,0.2,x,x,x,x,x,x
COc1ccc(NC(=O)CCCN2C(=O)c3ccccc3C2=O)c(OC)c1,-0.1,x,x,x,x,x,x
O=C(Nc1ccccc1C(=O)O)c1cccc(S(=O)(=O)Nc2ccccc2Cl)c1,-0.7,x,x,x,x,x,x
O=C(NC1CCC1)[C@@H]1[C@@H](CO)[C@@H]2Cn3c(ccc(-c4cccc(F)c4)c3=O)[C@H]1N2Cc1cocn1,x,100.4*,0.1,61.0,16.6,21.4,12.0
CN1C(=O)c2cc(NC(=O)c3ccc(F)c(F)c3)ccc2OC[C@H]2O[C@@H](CC(=O)N[C@H]3CCN(Cc4ccccc4)C3)CC[C@H]21,x,103.2*,0.3,93.6,73.2,-14.9,u
C[C@H]1CCCCO[C@H](CN(C)C)[C@@H](C)CN([C@@H](C)CO)C(=O)c2cc(NC(=O)Nc3cccc4ccccc34)ccc2O1,-9.0,28.8,1.0,x,x,x,x
C[C@@H]1CCCCO[C@@H](CN(C)C(=O)Nc2ccc(C(F)(F)F)cc2)[C@@H](C)CN([C@H](C)CO)C(=O)c2cc(NC(=O)c3ccccc3)ccc2O1,0.0,71.0,-1.3,x,x,x,x
C[C@H](CO)N1C[C@H](C)[C@H](CN(C)Cc2ccc3c(c2)OCO3)Oc2ccc(NC(=O)Nc3cccc4ccccc34)cc2C1=O,0.0,105.4*,-0.5,u,103.6*,31.9,66.8*
O=S(=O)(N[C@@H]1CC[C@H](CCn2cc(C3(O)CCCC3)nn2)O[C@@H]1CO)c1ccc(F)cc1,0.0,-48.3,1.1,x,x,x,x
C[C@H](CO)N1C[C@H](C)[C@H](CN(C)C(=O)NC2CCCC2)Oc2cc(/C=C/c3ccccc3)ccc2S1(=O)=O,-0.7,94.2,-1.3,x,x,x,x
C[C@H](CO)N1C[C@H](C)[C@@H](CN(C)Cc2ccc(C(F)(F)F)cc2)Oc2ccc(NS(=O)(=O)c3ccc(F)cc3)cc2C1=O,x,80.3,-1.0,x,x,x,x
O=C(C[C@H]1CC[C@@H]2[C@H](COC[C@H](O)CN2C(=O)Nc2ccc(Cl)c(Cl)c2)O1)NCc1ccc(Cl)cc1,x,110.5*,-1.0,108.5*,12.6,u,89.3*
C[C@H]1CCCCO[C@H](CN(C)Cc2ccc(C(F)(F)F)cc2)[C@@H](C)CN([C@@H](C)CO)C(=O)c2cc(NS(=O)(=O)c3ccccc3)ccc2O1,x,u,0.3,91.0,96.5*,2.8,104.4*
C[C@H](CO)N1C[C@H](C)[C@@H](CN(C)Cc2ccc3c(c2)OCO3)Oc2c(NS(=O)(=O)c3ccc(F)cc3)cccc2C1=O,x,-12.1,x,x,x,x,x
CCOc1ccc(NC(=O)CSc2ncccn2)cc1,0.2,x,x,x,x,x,x
C[C@H]1CCCCO[C@H](CN(C)C(=O)Nc2ccc(C(F)(F)F)cc2)[C@@H](C)CN([C@@H](C)CO)C(=O)c2cc(NC(=O)Nc3ccc(C(F)(F)F)cc3)ccc2O1,x,117.7*,0.3,108.6*,106.6*,5.2,13.1
CC(C)(C)C(=O)COc1cccc(NC(=O)c2ccc([N+](=O)[O-])cc2)c1,-0.2,x,x,x,x,x,x
SMILES,IDH1 mut inh,T cruzi growth-1,KDM4C inh,T cruzi growth-2,T cruzi growth-3,NIH3T3 tox,3T3 cytotox 2
COc1ccccc1S(=O)(=O)N[C@H]1CC[C@H](CCNC(=O)C2CCCCC2)O[C@@H]1CO,-0.1,-5.0,-0.2,x,x,x,x
N#C/C(=C(\O)COc1ccccc1)c1nc2ccccc2[nH]1,0.2,x,x,x,x,x,x
N#Cc1cccc(-c2ccc3c(c2)[C@H]2[C@H](CCN2S(=O)(=O)c2cccc(F)c2)[C@H](CO)N3)c1,x,102.6*,-6.1,98.9*,27.0,10.5,u
O=C(Nc1sc2c(c1C(=O)NCc1ccco1)CCCC2)c1ccc(Cl)cc1Cl,0.3,x,x,x,x,x,x
C[C@H](NC(=O)[C@H]1[C@H](CO)[C@H]2Cn3c(cccc3=O)[C@@H]1N2C(=O)C1CCC1)c1ccccc1,x,-16.5,-0.8,x,x,x,x
O=C(Nc1ccccc1)N1C[C@@H]2[C@H](c3ccccc31)[C@H](CO)N2Cc1ccccc1Cl,x,u,-0.3,97.4*,41.5,10.9,6.2
COc1ccccc1C#Cc1ccc2c(c1)O[C@@H](CN(C)Cc1cncnc1)[C@@H](C)CN([C@H](C)CO)S2(=O)=O,x,84.1,4.8,x,x,x,x
COc1ccc(-c2ccc3c(c2)O[C@H](CN(C)CC2CCOCC2)[C@@H](C)CN([C@@H](C)CO)S3(=O)=O)cc1,-4.5,40.9,-1.7,x,x,x,x
O=C(C[C@H]1CC[C@H]2[C@@H](COC[C@@H](O)CN2S(=O)(=O)c2cccc(Cl)c2)O1)Nc1ccc(-c2ccccc2)cc1,x,108.7*,-7.3,106.7*,108.4*,10.7,91.7*
NC(=O)CSc1ncn(-c2ccccc2)n1,-0.2,x,x,x,x,x,x
C[C@@H]1CCCCO[C@@H](CN(C)S(=O)(=O)c2ccccc2)[C@@H](C)CN([C@H](C)CO)C(=O)c2cc(NC(=O)Nc3ccccc3)ccc2O1,0.5,35.6,0.0,x,x,x,x
O=C(CSc1nc2ccccc2c(=O)n1Cc1ccccc1)c1cc2ccccc2o1,0.0,x,x,x,x,x,x
COC(=O)c1ccc(CSc2n[nH]c(-c3ccccc3OC)n2)o1,-0.5,x,x,x,x,x,x
